Laboratory results published in PMC6655586 (Nature, 2019).

Legend:
HTS cells = assay: Mitochondrial membrane potential; type: cell-based, mouse; conditions: 1 μM, 10 minutes
Outline: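 HTS cells were exposed for 10 minutes to DMSO, test compound, FCCP, rotenone, antimycin A or oligomycin A, then mitochondrial membrane potential was quantified. Mean ± SD; n = 3 (FCCP, rotenone) or 4 (others).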

MEFs = assay: Western blot for ATF4 in MEFs; type: cell-based, mouse; conditions: 1 μM, 6 hours

Row | Compound | acute change of mitochondrial membrane potential (HTS cells) | ATF4 induction (MEFs)
1 | oligomycin A | acute increase in mitochondrial membrane potential | ATF4 induction
2 | CCCCCC[C@H]1C(=O)O[C@H](C)[C@H](NC(=O)c2cccc(NC=O)c2O)C(=O)O[C@@H](C)[C@@H]1OC(=O)CC(C)C [antimycin A] | acute reduction of membrane potential | ATF4 induction
3 | C=C(C)[C@H]1Cc2c(ccc3c2O[C@@H]2COc4cc(OC)c(OC)cc4[C@@H]2C3=O)O1 [rotenone] | acute reduction of membrane potential | ATF4 induction
